# PMC8026699 (Cancer research, 2021)
# Experiments:
# recombinant human ACSS1 = biological target: T1, recombinant human ACSS1 (Homo sapiens, UniProt Q9NUB1); assay: TranScreener AMP biochemical assay of ACSS1 activity; conditions: regardless of the substrate (acetate or propionate)
# T1 sequence (Q9NUB1 38-689): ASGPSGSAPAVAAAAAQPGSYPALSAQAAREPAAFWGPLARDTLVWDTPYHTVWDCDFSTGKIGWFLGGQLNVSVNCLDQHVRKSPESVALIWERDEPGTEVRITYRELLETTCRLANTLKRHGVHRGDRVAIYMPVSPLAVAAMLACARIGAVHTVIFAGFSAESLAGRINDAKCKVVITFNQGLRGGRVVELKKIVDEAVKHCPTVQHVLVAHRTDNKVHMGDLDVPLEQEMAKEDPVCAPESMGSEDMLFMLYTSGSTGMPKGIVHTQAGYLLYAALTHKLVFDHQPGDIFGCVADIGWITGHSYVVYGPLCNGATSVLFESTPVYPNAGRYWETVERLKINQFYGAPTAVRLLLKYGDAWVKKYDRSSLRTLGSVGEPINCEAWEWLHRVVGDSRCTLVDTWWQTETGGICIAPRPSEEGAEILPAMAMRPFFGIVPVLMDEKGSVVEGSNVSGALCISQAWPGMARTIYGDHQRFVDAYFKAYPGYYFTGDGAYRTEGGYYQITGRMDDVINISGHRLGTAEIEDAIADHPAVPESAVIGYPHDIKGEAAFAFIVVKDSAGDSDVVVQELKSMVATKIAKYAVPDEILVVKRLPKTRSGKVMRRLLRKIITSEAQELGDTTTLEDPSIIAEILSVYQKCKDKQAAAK
# Method in brief: (§1)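 Test compound was serially diluted in DMSO and added to ACSS1 (2 nM) or ACSS3 (25 nM). Acetate reaction: HEPES pH 7.4 buffer with 140 mM NaCl; final 5 mM acetate, 50 μM ATP, 5 μM CoA. Propionate reaction: HEPES/KCl/CHAPS buffer; final 5 mM propionate, 10 μM ATP, 100 μM CoA. Incubation 120 min, then AMP detected by terbium-antibody/tracer TR-FRET after 30 min. Percent inhibition was set against no-enzyme and DMSO controls.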
# recombinant human ACSS3 = biological target: T2, recombinant human ACSS3 (Homo sapiens, UniProt Q9H6R3); assay: TranScreener AMP biochemical assay of ACSS3 activity; conditions: regardless of the substrate (acetate or propionate)
# T2 sequence (Q9H6R3 30-686): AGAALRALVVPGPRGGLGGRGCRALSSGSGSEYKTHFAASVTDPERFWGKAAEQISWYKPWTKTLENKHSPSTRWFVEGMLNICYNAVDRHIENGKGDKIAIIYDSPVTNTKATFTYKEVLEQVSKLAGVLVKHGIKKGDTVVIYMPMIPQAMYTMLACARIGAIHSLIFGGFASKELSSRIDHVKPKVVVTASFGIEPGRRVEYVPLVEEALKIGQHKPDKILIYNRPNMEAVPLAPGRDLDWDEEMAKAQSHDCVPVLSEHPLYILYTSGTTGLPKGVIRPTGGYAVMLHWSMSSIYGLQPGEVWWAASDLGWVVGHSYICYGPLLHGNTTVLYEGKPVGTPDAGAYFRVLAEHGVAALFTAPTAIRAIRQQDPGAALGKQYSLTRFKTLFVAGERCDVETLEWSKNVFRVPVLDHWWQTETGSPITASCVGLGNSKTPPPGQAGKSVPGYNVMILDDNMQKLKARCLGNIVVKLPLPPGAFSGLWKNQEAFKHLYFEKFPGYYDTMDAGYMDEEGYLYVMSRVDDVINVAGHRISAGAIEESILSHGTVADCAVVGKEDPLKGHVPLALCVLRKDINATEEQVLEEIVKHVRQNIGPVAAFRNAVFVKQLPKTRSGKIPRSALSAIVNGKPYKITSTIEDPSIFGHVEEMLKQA
# Method in brief: as §1
# Water solubility in PBS = type: physicochemical; conditions: PBS buffer pH 7.4, room temperature
# Method in brief: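 10 mg test compound in 1 mL PBS pH 7.4, sonicated 30 min, vortexed 30 min at low speed, then left 16–24 h at room temperature. Filtered (0.22 μm) and 10-fold serially diluted in triplicate in ACN:water (1:1). Internal standard added; LC-MS/MS quantitation against a five-standard calibration curve.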
# MDA-MB-468 cells = assay: ERK phosphorylation immunoblot in MDA-MB-468 cells; type: cell-based, human
# BT474 cells = assay: ERK phosphorylation immunoblot in BT474 cells; type: cell-based, human
# SKBr3 cells = assay: ERK phosphorylation immunoblot in SKBr3 cells; type: cell-based, human
SMILES,inhibitory activity towards ACSS1 (recombinant human ACSS1),inhibitory activity towards ACSS3 (recombinant human ACSS3),aqueous solubility (Water solubility in PBS),phosphorylation of ERK (MDA-MB-468 cells),phosphorylation of ERK (BT474 cells),phosphorylation of ERK (SKBr3 cells)
"COCCNC(=O)Nc1ccc2nc(-c3cccs3)c(-c3cccs3)nc2c1 [VY-3-249, 1-(2,3-di(thiophen-2-yl)quinoxalin-6-yl)-3-(2-methoxyethyl)urea, reference compound]",neither VY-3-249 nor VY-3-135 displayed any inhibitory activity,neither VY-3-249 nor VY-3-135 displayed any inhibitory activity,poorly soluble,–,–,–
CS(=O)(=O)CCNCc1ccc(-c2ccc3ncnc(Nc4ccc(OCc5cccc(F)c5)c(Cl)c4)c3c2)o1 [lapatinib],–,–,–,decreases phosphorylation of ERK,decreases phosphorylation of ERK,decreases phosphorylation of ERK
